{"source": "ChEMBL document CHEMBL4665734", "about": "“Optimization of globomycin analogs as novel gram-negative antibiotics” (Bioorg Med Chem Lett, 2020)", "key": {"[1]": {"tested_on": "Escherichia coli", "experiment": "Inhibition of LspA in Escherichia coli CFT073imp4213 harboring outer membrane-permeable mutant assessed as inhibition of bacterial growth", "procedure,_shortened": "(§1)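 Read-out is the minimum inhibitory concentration, reported in µM.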"}, "[2]": {"tested_on": "Escherichia coli CFT073", "experiment": "Inhibition of LspA in wild type Escherichia coli CFT073 assessed as inhibition of bacterial growth", "procedure,_shortened": "as §1"}, "[3]": {"experiment": "Stability of the compound in human plasma assessed as parent compound remaining after 24 hrs", "assay_type": "ADME, cell-free", "conditions": "read-out: Stabilty", "procedure,_shortened": "(§2)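 Test compound incubated for 24 hour in human, rat or mouse plasma. Stability is reported as the percentage of parent compound remaining.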"}, "[4]": {"experiment": "Growth inhibition of Staphylococcus aureus USA300"}, "[5]": {"experiment": "Stability of the compound in mouse plasma assessed as parent compound remaining after 24 hrs", "assay_type": "ADME, cell-free", "conditions": "read-out: Stabilty", "procedure,_shortened": "as §2"}, "[6]": {"experiment": "Lipophilicity, logD of the compound at pH 7.4", "conditions": "buffer, pH 7.4, logD"}}, "note": "Starred links: 1 amine or outer side, 2 acyl side, 3 side chain; linkers in the order of their positions; H or OH if unused. Non-standard residues stand in square brackets, D forms with d. Residues, ends and D or L forms follow the SMILES beside them. Groups on a side chain read outwards from the residue. *: point of attachment. X1 = CCCCCC[C@@H](OC[C@@H](C)N[*:1])[C@@H](C)C(=O)[*:2]; Gly(cHept) = N[C@H](C(=O)O)C1CCCCCC1; Propyl(3-guanidino) = N=C(N)NCCC*; NMeL = CN[C@@H](CC(C)C)C(=O)O; Chg = N[C@H](C(=O)O)C1CCCCC1; NMeNva = CCC[C@H](NC)C(=O)O; Propyl(3-NMe2) = CN(C)CCC*; X13 = N[C@H]1C[C@H](N*)C1; hSer = N[C@@H](CCO)C(=O)O; X14 = NCCN1CC[C@H](*)C1; Dap = NC[C@H](N)C(=O)O; Propyl(3-NH2) = NCCC*; CO = O=C([*:1])[*:2]; X12 = NCC(CN)*; X11 = NCCCC*", "data": [{"smiles": "CCCCCC[C@H]1OC[C@@H](C)NC(=O)[C@H]([C@H](C)O)NC(=O)[C@H](CN)NC(=O)[C@H](C2CCCCC2)NC(=O)[C@H](CC(C)C)N(C)C(=O)[C@@H]1C", "values": [{"measurement": "MIC", "setting": "[1]", "value": 0.034, "unit": "µM"}, {"measurement": "MIC", "setting": "[2]", "value": 2.9, "unit": "µM"}, {"measurement": "remaining at 24 h", "setting": "[3]", "value": 93, "unit": "%"}, {"measurement": "MIC", "setting": "[4]", "value": 71, "unit": "µM"}, {"measurement": "remaining at 24 h", "setting": "[5]", "value": 94, "unit": "%"}]}, {"smiles": "CCCCCC[C@H]1OCCCNC(=O)[C@H]([C@H](C)O)NC(=O)[C@H](CN)NC(=O)[C@H](C2CCCCC2)NC(=O)[C@H](CC(C)C)N(C)C(=O)[C@@H]1C", "values": [{"measurement": "MIC", "setting": "[1]", "value": 0.39, "unit": "µM"}, {"measurement": "MIC", "setting": "[2]", "value": 12, "unit": "µM"}, {"measurement": "remaining at 24 h", "setting": "[3]", "value": 96, "unit": "%"}, {"measurement": "MIC", "setting": "[4]", "value": 100, "unit": "µM"}, {"measurement": "remaining at 24 h", "setting": "[5]", "value": 101, "unit": "%"}]}, {"smiles": "CCCCCC[C@H]1OC[C@H](C)NC(=O)[C@H]([C@H](C)O)NC(=O)[C@H](CN)NC(=O)[C@H](C2CCCCC2)NC(=O)[C@H](CC(C)C)N(C)C(=O)[C@@H]1C", "values": [{"measurement": "MIC", "setting": "[1]", "value": 1, "unit": "µM"}, {"measurement": "MIC", "setting": "[2]", "value": 84, "unit": "µM"}, {"measurement": "remaining at 24 h", "setting": "[3]", "value": 88, "unit": "%"}, {"measurement": "MIC", "setting": "[4]", "value": 71, "unit": "µM"}, {"measurement": "remaining at 24 h", "setting": "[5]", "value": 93, "unit": "%"}]}, {"smiles": "CCCCCC[C@H]1OC[C@@H](C)NC(=O)[C@H](COCCCN)NC(=O)[C@H](CN)NC(=O)[C@H](C2CCCCC2)NC(=O)[C@H](CC(C)C)N(C)C(=O)[C@@H]1C", "note": "(cyclo([Chg][Dap]S(Propyl(3-NH2))[X1][NMeL]))", "values": [{"measurement": "MIC", "setting": "[1]", "value": 0.28, "unit": "µM"}, {"measurement": "MIC", "setting": "[2]", "value": 11, "unit": "µM"}, {"measurement": "logD", "setting": "[6]", "value": 1.5}, {"measurement": "MIC", "setting": "[4]", "value": 100, "unit": "µM"}]}, {"smiles": "CCCCCC[C@H]1OC[C@@H](C)NC(=O)[C@H](COCCCN(C)C)NC(=O)[C@H](CN)NC(=O)[C@H](C2CCCCC2)NC(=O)[C@H](CC(C)C)N(C)C(=O)[C@@H]1C", "note": "(cyclo([Chg][Dap]S(Propyl(3-NMe2))[X1][NMeL]))", "values": [{"measurement": "MIC", "setting": "[1]", "value": 0.39, "unit": "µM"}, {"measurement": "MIC", "setting": "[2]", "value": 25, "unit": "µM"}, {"measurement": "logD", "setting": "[6]", "value": 2.1}, {"measurement": "MIC", "setting": "[4]", "value": 100, "unit": "µM"}]}, {"smiles": "CCCCCC[C@H]1OC[C@@H](C)NC(=O)[C@H](COCCCNC(=N)N)NC(=O)[C@H](CN)NC(=O)[C@H](C2CCCCC2)NC(=O)[C@H](CC(C)C)N(C)C(=O)[C@@H]1C", "note": "(cyclo([Chg][Dap]S(Propyl(3-guanidino))[X1][NMeL]))", "values": [{"measurement": "MIC", "setting": "[1]", "value": 0.2, "unit": "µM"}, {"measurement": "MIC", "setting": "[2]", "value": 4.4, "unit": "µM"}, {"measurement": "logD", "setting": "[6]", "value": 2}, {"measurement": "MIC", "setting": "[4]", "value": 5, "unit": "µM"}]}, {"smiles": "CCCCCC[C@H]1OC[C@@H](C)NC(=O)[C@H](COCCCCN)NC(=O)[C@H](CN)NC(=O)[C@H](C2CCCCC2)NC(=O)[C@H](CC(C)C)N(C)C(=O)[C@@H]1C", "note": "(cyclo([Chg][Dap]S(X11)[X1][NMeL]))", "values": [{"measurement": "MIC", "setting": "[1]", "value": 0.18, "unit": "µM"}, {"measurement": "MIC", "setting": "[2]", "value": 7, "unit": "µM"}, {"measurement": "logD", "setting": "[6]", "value": 1.7}, {"measurement": "MIC", "setting": "[4]", "value": 56, "unit": "µM"}]}, {"smiles": "CCCCCC[C@H]1OC[C@@H](C)NC(=O)[C@H](COCCCCN)NC(=O)[C@H](CN)NC(=O)[C@H](C2CCCCCC2)NC(=O)[C@H](CCC)N(C)C(=O)[C@@H]1C", "note": "(cyclo([Dap]S(X11)[X1][NMeNva][Gly(cHept)]))", "values": [{"measurement": "MIC", "setting": "[1]", "value": 0.14, "unit": "µM"}, {"measurement": "MIC", "setting": "[2]", "value": 6.3, "unit": "µM"}, {"measurement": "logD", "setting": "[6]", "value": 1.8}, {"measurement": "MIC", "setting": "[4]", "value": 71, "unit": "µM"}]}, {"smiles": "CCCCCC[C@H]1OC[C@@H](C)NC(=O)[C@H](COC(CN)CN)NC(=O)[C@H](CN)NC(=O)[C@H](C2CCCCCC2)NC(=O)[C@H](CCC)N(C)C(=O)[C@@H]1C", "note": "(cyclo([Dap]S(X12)[X1][NMeNva][Gly(cHept)]))", "values": [{"measurement": "MIC", "setting": "[1]", "value": 0.55, "unit": "µM"}, {"measurement": "MIC", "setting": "[2]", "value": 3.1, "unit": "µM"}, {"measurement": "logD", "setting": "[6]", "value": 1.1}, {"measurement": "MIC", "setting": "[4]", "value": 50, "unit": "µM"}]}, {"smiles": "CCCCCC[C@H]1OC[C@@H](C)NC(=O)[C@H](CO[C@H]2CCN(CCN)C2)NC(=O)[C@H](CN)NC(=O)[C@H](C2CCCCCC2)NC(=O)[C@H](CCC)N(C)C(=O)[C@@H]1C", "note": "(cyclo([Dap]S(X14)[X1][NMeNva][Gly(cHept)]))", "values": [{"measurement": "MIC", "setting": "[1]", "value": 0.2, "unit": "µM"}, {"measurement": "MIC", "setting": "[2]", "value": 6.3, "unit": "µM"}, {"measurement": "logD", "setting": "[6]", "value": 1.6}, {"measurement": "MIC", "setting": "[4]", "value": 100, "unit": "µM"}]}, {"smiles": "CCCCCC[C@H]1OC[C@@H](C)NC(=O)[C@H](CNC(=O)N[C@H]2C[C@H](N)C2)NC(=O)[C@H](CN)NC(=O)[C@H](C2CCCCCC2)NC(=O)[C@H](CCC)N(C)C(=O)[C@@H]1C", "note": "(cyclo([Dap][Dap]([CO-X13])[X1][NMeNva][Gly(cHept)]))", "values": [{"measurement": "MIC", "setting": "[1]", "value": 0.39, "unit": "µM"}, {"measurement": "MIC", "setting": "[2]", "value": 12, "unit": "µM"}, {"measurement": "logD", "setting": "[6]", "value": 1.5}, {"measurement": "MIC", "setting": "[4]", "value": 71, "unit": "µM"}]}, {"smiles": "CCCCCC[C@H]1OC[C@@H](C)NC(=O)[C@H](CCOCCCN)NC(=O)[C@H](CN)NC(=O)[C@H](C2CCCCCC2)NC(=O)[C@H](CCC)N(C)C(=O)[C@@H]1C", "note": "(cyclo([Dap][hSer](Propyl(3-NH2))[X1][NMeNva][Gly(cHept)]))", "values": [{"measurement": "MIC", "setting": "[1]", "value": 0.2, "unit": "µM"}, {"measurement": "MIC", "setting": "[2]", "value": 8.8, "unit": "µM"}, {"measurement": "logD", "setting": "[6]", "value": 1.7}, {"measurement": "MIC", "setting": "[4]", "value": 100, "unit": "µM"}]}]}
